In one experiment the target is D(1A) dopamine receptor (Rattus norvegicus, UniProt P18901). The experiment in a line: Affinity pKi for Dopamine receptor D1 was measured in rat cortex homogenates. In kind it is tissue-based. The method in brief:
(§1)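 Competition binding with rat cortex homogenate: radioligand near its KD plus a wide range of test drug concentrations in duplicate, 30 min at 27 °C. Buffer 50 mM TRIS-HCl, 5 mM CaCl₂, 0.1% (w/v) ascorbate, 10 mM pargyline. Nonspecific binding defined with excess cold 5HT. Rapid filtration with ice-cold buffer wash, liquid scintillation count. pKi is the mean of at least three estimates.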

The target in a further experiment is D(2) dopamine receptor (Rattus norvegicus, UniProt P61169). Briefly: Affinity pKi for Dopamine receptor D2 was measured in rat cortex homogenates. In kind it is tissue-based. In a few lines:
as §1

Experiment [1] has as its target T1, 5-hydroxytryptamine receptor 2C (Rattus norvegicus, UniProt P08909).
T1 sequence (P08909 whole entry): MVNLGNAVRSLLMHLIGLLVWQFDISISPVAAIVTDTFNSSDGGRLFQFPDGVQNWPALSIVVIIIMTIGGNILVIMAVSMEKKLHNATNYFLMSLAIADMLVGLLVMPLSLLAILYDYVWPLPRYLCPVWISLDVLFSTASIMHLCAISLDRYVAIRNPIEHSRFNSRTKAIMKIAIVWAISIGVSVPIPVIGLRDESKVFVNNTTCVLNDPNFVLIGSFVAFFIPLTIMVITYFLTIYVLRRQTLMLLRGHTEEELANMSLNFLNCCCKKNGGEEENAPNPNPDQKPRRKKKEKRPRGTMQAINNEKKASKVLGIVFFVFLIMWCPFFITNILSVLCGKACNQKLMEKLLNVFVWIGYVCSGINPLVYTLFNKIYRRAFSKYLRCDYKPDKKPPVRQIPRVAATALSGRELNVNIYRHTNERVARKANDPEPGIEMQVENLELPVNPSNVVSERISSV
The experiment in a line: Affinity pKi for 5-hydroxytryptamine 2C receptor was measured in rat cortex homogenates. It is filed as tissue-based. The method in brief: as §1

In experiment [2] the target is T2, 5-hydroxytryptamine receptor 1A (Rattus norvegicus, UniProt P19327).
T2 sequence (P19327 whole entry): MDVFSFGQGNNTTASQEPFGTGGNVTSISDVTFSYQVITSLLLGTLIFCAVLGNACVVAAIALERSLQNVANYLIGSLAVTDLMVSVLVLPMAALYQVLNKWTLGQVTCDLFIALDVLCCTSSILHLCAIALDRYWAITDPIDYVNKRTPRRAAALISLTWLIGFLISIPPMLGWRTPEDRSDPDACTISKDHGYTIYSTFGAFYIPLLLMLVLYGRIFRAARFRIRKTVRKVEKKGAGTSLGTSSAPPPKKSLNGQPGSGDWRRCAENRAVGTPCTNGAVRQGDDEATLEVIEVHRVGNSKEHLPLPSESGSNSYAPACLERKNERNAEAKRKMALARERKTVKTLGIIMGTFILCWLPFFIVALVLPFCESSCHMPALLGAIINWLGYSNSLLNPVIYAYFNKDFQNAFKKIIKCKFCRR
Briefly: Affinity pKi for 5-hydroxytryptamine 1A receptor was measured in rat cortex homogenates. It is filed as tissue-based. In a few lines: as §1

For experiment [3], the target named is 5-hydroxytryptamine receptor 7 (Homo sapiens) (UniProt P34969). The experiment in a line: The dissociation equilibrium constant (pKB=-log KB) of compound was determined against the vascular 5-hydroxytryptamine 7 receptor in the endothelium denuded rabbit jugular vein. The conditions noted are these: Oryctolagus cuniculus; target entry is the homologue from another species.
Chain of 5-hydroxytryptamine receptor 7 (Homo sapiens) (P34969 whole entry): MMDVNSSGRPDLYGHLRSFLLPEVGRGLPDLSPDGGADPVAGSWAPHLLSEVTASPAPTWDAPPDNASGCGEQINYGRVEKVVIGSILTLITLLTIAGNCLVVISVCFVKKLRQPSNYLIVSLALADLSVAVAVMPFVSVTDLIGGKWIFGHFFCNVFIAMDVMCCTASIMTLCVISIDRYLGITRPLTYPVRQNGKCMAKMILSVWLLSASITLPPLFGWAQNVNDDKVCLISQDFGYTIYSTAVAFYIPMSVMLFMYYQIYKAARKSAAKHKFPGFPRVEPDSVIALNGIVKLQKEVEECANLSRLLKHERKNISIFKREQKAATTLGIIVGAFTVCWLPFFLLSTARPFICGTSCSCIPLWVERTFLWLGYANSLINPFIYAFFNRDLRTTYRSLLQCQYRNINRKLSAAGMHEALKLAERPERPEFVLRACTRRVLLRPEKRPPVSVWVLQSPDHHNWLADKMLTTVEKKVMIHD

The target of experiment [4] is 5-hydroxytryptamine receptor 2B (Homo sapiens) (UniProt P41595). Briefly: The dissociation equilibrium constant (pKB=-log KB) of compound was determined against the vascular 5-hydroxytryptamine 2B receptor in the endothelium intact rabbit jugular vein. The conditions noted are these: Oryctolagus cuniculus; target entry is the homologue from another species.
Chain of 5-hydroxytryptamine receptor 2B (Homo sapiens) (P41595 whole entry): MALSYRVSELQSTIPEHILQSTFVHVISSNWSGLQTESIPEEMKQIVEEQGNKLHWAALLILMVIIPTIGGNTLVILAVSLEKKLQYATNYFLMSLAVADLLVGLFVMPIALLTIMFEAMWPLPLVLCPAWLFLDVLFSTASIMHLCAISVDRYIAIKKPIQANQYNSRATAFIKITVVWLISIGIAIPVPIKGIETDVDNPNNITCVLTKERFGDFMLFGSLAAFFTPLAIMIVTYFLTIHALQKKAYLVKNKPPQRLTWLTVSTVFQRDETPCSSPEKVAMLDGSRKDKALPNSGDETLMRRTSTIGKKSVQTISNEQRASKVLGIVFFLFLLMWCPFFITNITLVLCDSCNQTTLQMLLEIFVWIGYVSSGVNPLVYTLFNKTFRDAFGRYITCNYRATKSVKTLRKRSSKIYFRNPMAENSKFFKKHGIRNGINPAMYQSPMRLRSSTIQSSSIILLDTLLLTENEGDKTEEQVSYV
Experiment [5] has as its target T3, Adrenergic receptor alpha-1 (Rattus norvegicus, UniProt P15823+P23944+P43140).
T3 sequence (P15823 whole entry): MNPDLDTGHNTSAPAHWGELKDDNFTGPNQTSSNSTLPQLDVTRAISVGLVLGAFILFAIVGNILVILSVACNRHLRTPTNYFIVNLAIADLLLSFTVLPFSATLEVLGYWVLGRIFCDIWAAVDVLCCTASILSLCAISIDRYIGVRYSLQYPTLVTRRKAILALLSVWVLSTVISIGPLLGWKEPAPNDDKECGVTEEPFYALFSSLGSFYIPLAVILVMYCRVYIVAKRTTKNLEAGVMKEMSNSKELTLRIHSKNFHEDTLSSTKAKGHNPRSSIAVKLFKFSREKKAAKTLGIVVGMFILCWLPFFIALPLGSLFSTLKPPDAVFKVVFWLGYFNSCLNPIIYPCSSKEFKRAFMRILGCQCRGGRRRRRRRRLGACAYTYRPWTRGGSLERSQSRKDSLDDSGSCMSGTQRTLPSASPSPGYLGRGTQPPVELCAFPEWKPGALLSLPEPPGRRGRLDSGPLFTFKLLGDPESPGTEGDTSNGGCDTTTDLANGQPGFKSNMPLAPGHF
T3 sequence (P23944 whole entry): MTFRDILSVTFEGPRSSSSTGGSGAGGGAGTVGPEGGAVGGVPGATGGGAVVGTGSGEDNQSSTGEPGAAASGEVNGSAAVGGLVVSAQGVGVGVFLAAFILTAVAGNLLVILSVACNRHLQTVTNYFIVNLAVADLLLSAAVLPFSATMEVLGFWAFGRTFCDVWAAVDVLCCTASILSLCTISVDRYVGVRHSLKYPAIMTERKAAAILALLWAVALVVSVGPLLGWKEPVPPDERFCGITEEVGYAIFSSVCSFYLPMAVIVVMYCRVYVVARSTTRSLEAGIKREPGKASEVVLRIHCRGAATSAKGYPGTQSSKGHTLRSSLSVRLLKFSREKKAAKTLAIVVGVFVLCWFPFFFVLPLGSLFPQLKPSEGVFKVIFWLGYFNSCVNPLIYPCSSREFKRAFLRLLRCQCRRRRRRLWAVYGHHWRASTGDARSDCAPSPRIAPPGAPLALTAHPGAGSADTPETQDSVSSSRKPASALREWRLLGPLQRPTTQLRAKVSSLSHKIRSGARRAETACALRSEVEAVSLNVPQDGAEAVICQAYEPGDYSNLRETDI
T3 sequence (P43140 whole entry): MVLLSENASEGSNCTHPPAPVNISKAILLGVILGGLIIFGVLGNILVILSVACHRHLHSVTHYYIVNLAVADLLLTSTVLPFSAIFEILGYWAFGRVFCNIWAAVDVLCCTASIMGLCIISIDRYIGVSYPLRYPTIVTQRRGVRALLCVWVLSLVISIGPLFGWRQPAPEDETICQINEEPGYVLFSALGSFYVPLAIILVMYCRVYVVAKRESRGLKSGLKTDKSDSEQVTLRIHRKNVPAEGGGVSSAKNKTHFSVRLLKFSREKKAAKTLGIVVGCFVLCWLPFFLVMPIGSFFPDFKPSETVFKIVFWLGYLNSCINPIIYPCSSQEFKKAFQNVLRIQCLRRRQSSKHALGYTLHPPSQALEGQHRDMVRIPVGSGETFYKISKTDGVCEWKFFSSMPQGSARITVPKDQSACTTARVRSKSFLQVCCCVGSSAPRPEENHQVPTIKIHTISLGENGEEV
Briefly: Affinity pKi for Alpha-1 adrenergic receptor was measured in rat cortex homogenates. In kind it is tissue-based. In a few lines:
as §1

The record followed here is ChEMBL document CHEMBL1130209, “A novel series of 2,5-substituted tryptamine derivatives as vascular 5HT1B/1D receptor antagonists” (J Med Chem, 1997).

Chain of D(2) dopamine receptor (P61169 whole entry): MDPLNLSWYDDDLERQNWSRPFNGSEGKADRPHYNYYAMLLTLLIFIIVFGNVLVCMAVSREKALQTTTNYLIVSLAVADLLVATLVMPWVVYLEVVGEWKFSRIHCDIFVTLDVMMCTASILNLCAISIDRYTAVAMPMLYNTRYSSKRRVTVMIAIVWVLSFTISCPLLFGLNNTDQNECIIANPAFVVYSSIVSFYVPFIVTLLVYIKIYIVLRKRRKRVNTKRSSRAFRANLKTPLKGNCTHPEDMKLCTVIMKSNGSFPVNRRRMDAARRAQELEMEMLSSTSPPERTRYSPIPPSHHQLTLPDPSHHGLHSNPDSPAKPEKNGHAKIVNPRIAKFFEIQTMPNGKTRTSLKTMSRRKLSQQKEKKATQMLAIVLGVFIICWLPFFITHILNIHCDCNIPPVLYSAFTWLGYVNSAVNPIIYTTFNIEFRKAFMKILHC
Chain of D(1A) dopamine receptor (P18901 whole entry): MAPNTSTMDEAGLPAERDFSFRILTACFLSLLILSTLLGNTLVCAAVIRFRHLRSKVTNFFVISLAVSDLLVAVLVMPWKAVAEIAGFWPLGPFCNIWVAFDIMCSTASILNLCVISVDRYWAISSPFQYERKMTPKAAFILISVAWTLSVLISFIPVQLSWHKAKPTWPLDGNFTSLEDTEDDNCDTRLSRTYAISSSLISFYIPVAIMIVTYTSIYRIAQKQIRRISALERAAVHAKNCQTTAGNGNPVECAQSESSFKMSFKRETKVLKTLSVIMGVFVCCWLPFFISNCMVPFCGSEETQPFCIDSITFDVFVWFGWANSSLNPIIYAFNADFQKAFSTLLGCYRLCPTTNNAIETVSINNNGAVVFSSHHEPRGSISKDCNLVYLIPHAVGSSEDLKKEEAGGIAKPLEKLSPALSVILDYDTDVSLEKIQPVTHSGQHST

One may read the Ki as a dissociation constant, usually derived from enzyme kinetics or from competition with a known ligand. The low end stands for tighter binding, the high end for weaker binding. In general, pKB refers to −log10 of the KB, conventionally taken in molar units. A lower pKB goes with a large KB. `CCOC(=O)c1[nH]c2ccc(CCN3C(=O)CNC3=O)cc2c1CCN(C)C`: the Ki was 32.4 µM on D(1A) dopamine receptor, 10.7 µM on D(2) dopamine receptor, 5.5 µM in experiment [1] and 9.33 µM in experiment [2]. The pKB in experiment [3] is 5.5; in experiment [4], less than 5. The “Log Ki” value in experiment [5] is -4.95.
